Experimental data from different studies.
Each line is one published result; the experiments were not run side by side.
Target: Serine/threonine-protein kinase 32A (STK32A, Homo sapiens, UniProt Q8WU08)

| Structure (SMILES) | assay | setting | remaining binding |
| --- | --- | --- | --- |
| O=C(c1ccc(Nc2ncc(Cl)c(-c3cc4ccccc4s3)n2)cc1)N1CCC(N2CCCC2)CC1 | binding, competition with immobilised ligand | 1 µM | 68% |
| COc1cnc(Nc2cccc(S(N)(=O)=O)c2)nc1N1CCN(c2ccccc2)CC1 | binding, competition with immobilised ligand | 1 µM | 94% |
| FC(F)(F)Oc1cccc(-c2cnc3ccc(-c4ccncc4)nn23)c1 | binding, competition with immobilised ligand | 5 µM | 75% |
| CN(C(=O)c1ccccc1)c1cc(N(C)c2ccc3c(c2)CCc2ccc(C(=O)NCCN4CCOCC4)cc2C3=O)ccc1F | cell-free assay, competition with immobilised ligand | 1 µM | 68% |
| c1cnn2ncc(-c3ccnc(N4CCC45COC5)n3)c2c1 | binding | 1 µM | 58% |
| COc1ncc2cc3ccccc3nc2c1C#N | binding, competition with immobilised ligand | 5 µM | 100% |
| CN(C)c1nccc(-c2cnn3ncccc23)n1 | binding | 1 µM | 81% |
| CCC(=O)N[C@H]1CC[C@@H](C(=O)N(C)c2ccc(-c3nc4ccccc4o3)cc2)C1 | cell-free assay, competition with immobilised ligand | 1 µM | 98% |
| COc1cnc(Nc2cccc(S(N)(=O)=O)c2)nc1N1CCN(c2ccccc2)C(=O)C1 | binding, competition with immobilised ligand | 1 µM | 98% |
| CC(=O)Nc1c(C(C)=O)c(=O)n(C)c2nc(-c3ccc(Cl)cc3Cl)c(-c3ccc(Cl)cc3)cc12 | cell-free assay, competition with immobilised ligand | 1 µM | 82% |
| C[C@@H](c1ccc(-n2cnc3c(N)ncnc32)cc1)N1CCc2nn(C)c(Cc3ccccc3)c2C1=O | binding, competition with immobilised ligand | 0.1 µM | 94% |
| O=C(NCC1CCOCC1)c1n[nH]cc1NC(=O)c1c(F)cccc1F | binding, competition with immobilised ligand | 1 µM | 88% |
| C[C@@H]1CCN(c2nccc(-c3cnn4ncccc34)n2)C1 | binding | 1 µM | 71% |
| O=C(NCCCN1CCOCC1)c1ccc(Nc2nccc(-c3cc4ccccc4s3)n2)cc1 | binding, competition with immobilised ligand | 1 µM | 100% |
| N[C@@H]1CCN(c2nccc(-c3cnn4ncccc34)n2)C1 | binding | 1 µM | 98% |
| N#Cc1ccc(Nc2ccc3[nH]c(=O)[nH]c3c2)c(Cl)c1 | binding, competition with immobilised ligand | 1 µM | 81% |
| CN(CCCC(F)(F)F)c1nccc(-c2cnn3ncccc23)n1 | binding | 1 µM | 100% |
| CCN1CCN(Cc2ccc(C(=O)Nc3ccc(C)c(Oc4ccc5c(c4)CC(=O)N5)c3)cc2C(F)(F)F)CC1 | binding, competition with immobilised ligand | 1 µM | 100% |
| CN(c1ccnc(CNc2nc(Nc3ccc4c(c3)CC(=O)N4)ncc2C(F)(F)F)n1)S(C)(=O)=O | cell-free assay, competition with immobilised ligand | 1 µM | 72% |
| Cc1cnn2ncc(-c3ccnc(N(C)C)n3)c2c1 | binding | 1 µM | 71% |
| CNC(=O)Nc1ccc2c(c1)CC[C@@]21OC(=O)N(CC(=O)N(Cc2ccc(F)cc2)[C@@H](C)C(F)(F)F)C1=O | binding, competition with immobilised ligand | 1 µM | 88% |
| Cc1cnc(Nc2ccc(C(=O)N3CCC(N4CCCC4)CC3)cc2)nc1-c1cc2ccccc2s1 | binding, competition with immobilised ligand | 1 µM | 79% |
